Measured values published in ChEMBL document CHEMBL1914380, “Polyalkoxybenzenes from plants. 5. Parsley seed extract in synthesis of azapodophyllotoxins featuring strong tubulin destabilizing activity in the sea urchin embryo and cell culture assays” (J Med Chem, 2011).
Active and inactive are the calls of the source. The calls are words filed in the database; no cut-off is given here.

Tests used:
[1] = test system: Paracentrotus lividus; experiment: Antimitotic activity against Paracentrotus lividus embryo assessed as cleavage alteration treated 10 to 25 mins post fertilization followed by 45 to 60 mins before the first mitotic cycle completion by sea urchin embryo assay; format: functional
[2] = test system: Paracentrotus lividus; experiment: Antimitotic activity against Paracentrotus lividus embryo assessed as cleavage arrest treated 10 to 25 mins post fertilization followed by 45 to 60 mins before the first mitotic cycle completion by sea urchin embryo assay; format: functional
[3] = test system: Paracentrotus lividus; experiment: Antimitotic activity against Paracentrotus lividus embryo assessed as embryo spinning treated 10 to 25 mins post fertilization followed by 45 to 60 mins before the first mitotic cycle completion by sea urchin embryo assay; format: functional
[4] = test system: Paracentrotus lividus; experiment: Antimitotic activity against Paracentrotus lividus embryo assessed as larval malformation at 4 to 5 uM post hatching by microscopic analysis; format: functional, organism-based
Outline: (§1)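 P. lividus hatched blastulae exposed to compound; larval (pluteus) malformations, gastrulation and morphogenesis abnormalities, and developmental abnormalities/embryo death scored microscopically, the latter after 2.5 h of treatment.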

[5] = test system: Paracentrotus lividus; experiment: Antimitotic activity against Paracentrotus lividus embryo assessed as abnormal gastrula formation at 10 to 20 uM by microscopic analysis; format: functional, organism-based; outline: as §1
[6] = test system: Paracentrotus lividus; experiment: Induction of apoptosis in Paracentrotus lividus embryo assessed as developmental abnormalities at 40 to 68 uM after 2.5 hrs; format: functional, organism-based; outline: as §1
[7] = test system: Jurkat; experiment: Cell cycle arrest in human Jurkat cells assessed as accumulation of cells in G0/G1 phase at 2 uM after 24 hrs by propidium iodide staining-based flow cytometry; format: functional
Outline: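 Jurkat cells treated 24 h; DNA content after propidium iodide staining measured by flow cytometry for cell cycle distribution.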

[8] = test system: Jurkat; experiment: Induction of apoptosis in human Jurkat cells assessed as reduction in procaspase-8 levels at 2 uM after 24 hrs by Western blotting; format: functional, cell-based
Outline: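 Jurkat cells treated 24 h; total lysates prepared in SDS–Laemmli sample buffer and immunoblotted with anti-procaspase-8 monoclonal antibody; β-actin as loading control.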

[9] = test system: Paracentrotus lividus; experiment: Toxicity against Paracentrotus lividus embryo at 40 to 68 uM after 2.5 hrs; format: organism-based; conditions: in vivo; outline: as §1

COc1cc([C@@H]2c3cc4c(cc3[C@@H](O[C@@H]3O[C@@H]5CO[C@@H](C)O[C@H]5[C@H](O)[C@H]3O)[C@H]3COC(=O)[C@H]23)OCO4)cc(OC)c1O [ETOPOSIDE]
EC [1]: 2000 nM
EC [2]: >68 µM
EC [3]: >68 µM
Activity [4]: Active
Activity [5]: Active
Activity [6]: Active
Activity [7]: Active
Activity [8]: Active
Activity [9]: Toxic
